This is a sample that favours compounds with a hit; in the whole collection about 3.1% have one here.
KCNK3 inh – human KCNK3 channel inhibitors, primary screen, CHO cells, FluxOR thallium flux, B-score | FluxOR fluorescence; hits give low values | B-score at 10 µM | 0.84% of 340,000 active;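 active = B-score under library mean minus 4 SD, starting fluorescence ratio at most library mean plus 5 SD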;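 also: more negative B-score means stronger inhibition of thallium flux through KCNK3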
Target sequence (O14649 whole entry, looked up): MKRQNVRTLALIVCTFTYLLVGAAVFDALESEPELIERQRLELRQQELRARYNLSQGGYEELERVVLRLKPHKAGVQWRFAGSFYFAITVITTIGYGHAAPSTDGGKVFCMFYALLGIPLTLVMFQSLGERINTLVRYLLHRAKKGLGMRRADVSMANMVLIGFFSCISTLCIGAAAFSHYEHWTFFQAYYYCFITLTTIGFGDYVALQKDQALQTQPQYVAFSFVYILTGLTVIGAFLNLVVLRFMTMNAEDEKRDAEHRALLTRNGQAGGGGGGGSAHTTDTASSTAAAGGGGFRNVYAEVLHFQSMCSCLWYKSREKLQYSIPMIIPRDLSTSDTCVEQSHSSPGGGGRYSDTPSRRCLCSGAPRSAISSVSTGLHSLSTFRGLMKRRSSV
KCNQ1 block – inhibitors of human KCNQ1 channel, primary screen, cell-based, thallium flux, high-throughput. Potassium voltage-gated channel subfamily KQT member 1 (Homo sapiens), P51787. CHO-K1 KCNQ1, FluxOR thallium flux fluorescence; hits give high values. B-score at 10 µM. 1.3% of 310,000 active;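 active = compounds whose thallium flux B-score, printed positive for inhibition, exceeds three library SD while starting fluorescence stays within three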;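 also: channel opened by potassium depolarization with thallium stimulus after 20 min compound exposure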
KCNQ1 act – potentiators or activators of KCNQ1 channel, primary screen, cell-based, thallium flux, high-throughput | Potassium voltage-gated channel subfamily KQT member 1 (Homo sapiens), P51787 | CHO-K1 KCNQ1, thallium flux FluxOR fluorescence; hits give high values | B-score at 10 µM | 0.35% of 310,000 active;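 active = fluorescence ratio B-score, a plate-corrected score, at least three library SD, with initial intensity B-score within 5 SD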
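Test system: CHO-K1 cells stably expressing KCNQ1 / Medium: assay buffer / Also added: depolarizing K+/Tl+ stimulus, K2SO4 and Tl2SO4 each 12.5 mM in 5x stock / Incubation: 90 min dye loading and 20 min compound exposure, both at room temperature / Signal: thallium influx via FluxOR fluorescence, kinetic imaging / Evaluation: B score of baseline-normalized fluorescence ratio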
KCNK9 inh – KCNK9 potassium channel inhibitors, primary screen, HEK293 cells, thallium flux; FluxOR thallium flux fluorescence; hits give low values; B-score at 10 µM; 1.2% of 310,000 active; AID 488922, 2010;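 active = ratio B-score over 3 SD below the library mean, with starting fluorescence within 5 SD of its mean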;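 also: negative B-score means less thallium flux so channel inhibition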
hERG protect – hERG rescue from dofetilide block, primary screen, cell-based, CHO-hERG, FluxOR thallium flux, dofetilide IC70 | Voltage-gated inwardly rectifying potassium channel KCNH2 (Homo sapiens), Q12809 | dofetilide IC70 present | activation (rescue from dofetilide block), less the hit threshold, % at 10 µM | 0.51% of 310,000 active | AID 1511, 2009;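 active = activation above the mean of controls blocked by dofetilide plus 5 SD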;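 also: thallium influx through hERG after potassium depolarization seen as dye fluorescence rise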
KCNK9 inh conf – KCNK9 potassium channel inhibitors, confirmation, HEK293 cells, thallium flux, duplicate; shares compounds with KCNK9 inh; FluxOR thallium flux fluorescence; inhibition, % at 10 µM; 43% of 4,900 active; AID 492992, 2010;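 active = thallium signal inhibited by more than 5 SD of the compound-free buffer control wells, on both duplicate plates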;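 also: 0% = assay buffer control wells without compound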
Kir21 sel – mouse Kir2.1 channel inhibition, confirmation, selectivity assay for KCNK9 modulator project, cell-based, HEK293, thallium flux; 4% of 4,900 active; Kir2.1 cells, FluxOR thallium flux fluorescence; AID 492993, 2010; inhibition, % at 10 µM; shares compounds with KCNK9 inh;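 active = thallium signal drop more than 5 SD beyond the mean of the no-compound control wells, seen in both duplicate plates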;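 also: signal is fluorescence rise after thallium addition divided by baseline fluorescence; plate controls were assay buffer only for no effect and full block by chlorpromazine control for full effect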
HEK293 Tl ctr – thallium flux in non-induced HEK293 cells, confirmation, counter-screen for KCNK9 inhibitor project, cell-based, second counter screen, non-induced KCNK9-HEK293; shares compounds with KCNK9 inh; FluxOR thallium flux; inhibition, % at 10 µM; 40% of 4,900 active; AID 492997, 2010;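 active = thallium signal drop beyond 5 SD of the untreated control mean, on both duplicate plates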;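 also: plate controls were buffer only IC0 wells for no effect and SID17386958 at its maximal inhibitory level for full effect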
* = called active by the depositor.

Results for O=C1CC(=O)N(CCc2ccccc2)C(=O)N1CCc1ccccc1 ?
KCNK3 inh: inactive; KCNQ1 block: inactive; KCNQ1 act: inactive; KCNK9 inh: inactive; hERG protect: -12; KCNK9 inh conf: inactive; Kir21 sel: inactive; HEK293 Tl ctr: inactive

Results for COc1ccc(OC)c(-c2csc(N(Cc3ccco3)C(=O)c3cccs3)n2)c1 ?
KCNK3 inh: inactive; KCNQ1 block: 7*; KCNQ1 act: inactive; KCNK9 inh: -12*; hERG protect: -14; KCNK9 inh conf: 49%*; Kir21 sel: inactive; HEK293 Tl ctr: 43%*

Results for O=C(CSc1nc2nn(-c3ccccc3)c(=O)c-2c2n1CCCCC2)c1ccc(O)c(O)c1 ?
KCNK3 inh: inactive

What do the screens show for `CN1/C(=C\C=O)C(C)(C)c2ccccc21`?
KCNK3 inh: inactive; KCNQ1 block: inactive; KCNQ1 act: inactive; KCNK9 inh: inactive; hERG protect: -3

How did O=C(CNc1cccc(S(=O)(=O)N2CCCC2)c1)Nc1cccc(F)c1 do in these assays?
KCNK3 inh: inactive; KCNQ1 block: inactive; KCNQ1 act: inactive; KCNK9 inh: inactive; hERG protect: -12

Results for O=C(c1oc2ccccc2c1CSCc1ccccc1)N1CCN(c2ncccn2)CC1 ?
KCNK3 inh: inactive; KCNQ1 block: inactive; KCNQ1 act: inactive; KCNK9 inh: -9.6*; hERG protect: -13; KCNK9 inh conf: 23%*; Kir21 sel: inactive; HEK293 Tl ctr: inactive

Results for CCCC1=NN2C(=N)/C(=C\c3cc(C)n(Cc4ccccc4)c3C)C(=O)N=C2S1 ?
KCNK3 inh: inactive; KCNQ1 block: inactive; KCNQ1 act: inactive; KCNK9 inh: inactive; hERG protect: -4

Results for O=C(Nc1c(S(=O)(=O)c2ccc(Cl)cc2)csc1Br)c1ccccc1Cl ?
KCNK3 inh: inactive; KCNQ1 block: inactive; KCNQ1 act: inactive; KCNK9 inh: -11*; hERG protect: -5; KCNK9 inh conf: 38%*; Kir21 sel: inactive; HEK293 Tl ctr: 35%*

Results for O=C(c1ccccc1)c1nc2ccccc2n(CCCn2c(=O)c(C(=O)c3ccccc3)nc3ccccc32)c1=O ?
KCNK3 inh: inactive; KCNQ1 block: inactive; KCNQ1 act: inactive; KCNK9 inh: inactive; hERG protect: -3; KCNK9 inh conf: inactive; Kir21 sel: inactive; HEK293 Tl ctr: inactive

What do the screens show for `Cc1ccc(NC(=O)COC(=O)c2csc3c2CCC(C)C3)cc1S(=O)(=O)N1CCCCC1` (centres undefined)?
KCNK3 inh: inactive; KCNQ1 block: inactive; KCNQ1 act: inactive; KCNK9 inh: -9.2*; hERG protect: -11; KCNK9 inh conf: 32%*; Kir21 sel: inactive; HEK293 Tl ctr: inactive

How did C1CCC(c2nn3c(-c4n[nH]c5c4CCC5)nnc3s2)CC1 do in these assays?
KCNK3 inh: inactive; KCNQ1 block: inactive; KCNQ1 act: inactive; KCNK9 inh: inactive; hERG protect: -15

What do the screens show for `Cc1ccc(CNC(=O)CSc2nc3ccsc3c(=O)n2NC(=O)c2ccccc2)cc1`?
KCNK3 inh: inactive; KCNQ1 block: inactive; KCNQ1 act: inactive; KCNK9 inh: inactive; hERG protect: -13

Results for O=C1C=C(Nc2ccccc2O)c2ccccc2C1=O ?
KCNK3 inh: inactive; KCNQ1 block: inactive; KCNQ1 act: inactive; KCNK9 inh: inactive; hERG protect: -3

What do the screens show for `O=C(CCCNC(=O)c1ccc(Cl)cc1)NCc1ccccc1F`?
KCNK3 inh: inactive; KCNQ1 block: inactive; KCNQ1 act: inactive; KCNK9 inh: inactive; hERG protect: -7

How did Cc1cc2nc(-c3cc(N4CCOCC4)ccc3[N+](=O)[O-])ccn2n1 do in these assays?
KCNK3 inh: inactive; KCNQ1 block: inactive; KCNQ1 act: inactive; KCNK9 inh: inactive; hERG protect: -10

How did CCOC(=O)COc1c(OC)cc(Cl)cc1C1Nc2ccccc2C(=O)N1c1ccc(F)cc1 (centres undefined) do in these assays?
KCNK3 inh: inactive; KCNQ1 block: inactive; KCNQ1 act: inactive; KCNK9 inh: -12*; hERG protect: 0; KCNK9 inh conf: 64%*; Kir21 sel: inactive; HEK293 Tl ctr: 41%*

What do the screens show for `CCOc1ccc(S(=O)(=O)N2CCN(C(=O)c3ccncc3)CC2)cc1`?
KCNK3 inh: inactive; KCNQ1 block: inactive; KCNQ1 act: inactive; KCNK9 inh: inactive; hERG protect: -7

How did CCOc1ccccc1NC(=O)c1nc(-c2ccccc2)oc1C do in these assays?
KCNK3 inh: inactive; KCNQ1 block: inactive; KCNQ1 act: inactive; KCNK9 inh: -12*; hERG protect: -4; KCNK9 inh conf: inactive; Kir21 sel: inactive; HEK293 Tl ctr: 25%*

What do the screens show for `O=C(O)c1ccccc1C(=O)N1N=C(c2ccccc2)CC1c1ccccc1O` (centres undefined)?
KCNK3 inh: inactive; KCNQ1 block: inactive; KCNQ1 act: inactive; KCNK9 inh: -8.3*; hERG protect: -10; KCNK9 inh conf: 42%*; Kir21 sel: inactive; HEK293 Tl ctr: inactive

What do the screens show for `CCC(C)(C)n1nnnc1C(c1ccc2ncccc2c1)N1CCN(c2nc3ccccc3s2)CC1` (centres undefined)?
KCNK3 inh: inactive; KCNQ1 block: inactive; KCNQ1 act: inactive; KCNK9 inh: -15*; hERG protect: -7; KCNK9 inh conf: 47%*; Kir21 sel: inactive; HEK293 Tl ctr: 45%*

Results for CNC(=O)COc1coc(CN2CCN(Cc3ccccc3)CC2)cc1=O ?
KCNK3 inh: inactive; KCNQ1 block: inactive; KCNQ1 act: inactive; KCNK9 inh: inactive; hERG protect: -3

Compound activity: PubChem, Johns Hopkins Ion Channel Center
